Screening results deposited in PubChem BioAssay by several laboratories.
In the library only some 9.6% were active in any assay of this set; here they are far more common.
bCat nuc transl – beta-catenin nuclear translocation modulation; HeLa beta-catenin nuclear translocation, immunofluorescence imaging; nuclear translocation activity, % at 5 µM; 190,000 tested, 0.3% active; AID 1665;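 active = nuclear translocation activity above 50% at 5 µM, with a well cell count of 50 or more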;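 note: per-cell ratio of nuclear to cytoplasmic median beta-catenin stain intensity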
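Test system: human HeLa cells, native beta-catenin. Compound dosing: 5 µM primary single dose, 0.1% DMSO, 0.02–20 µM confirmation series. Incubation: compound exposure 24 h at 37°C. Detection: beta-catenin immunostaining with DAPI counterstain, 20x imaging, 6 fields/well. Read-out basis: Nuclear/cytoplasmic beta-catenin signal ratio, % activation.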
Lmaj promast – inhibitors of Leishmania major promastigote growth; 200,000 tested, 9% active; AID 1063; inhibition, % at 10 µM; Leishmania major promastigotes, resazurin fluorescence viability; in the data active = inhibition above about 50%;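 note: promastigotes grown with compound for 44 hours at 28 °C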
MT stabilizer – microtubule stabilization, imaging screen. HeLa tubulin immunostaining HCS, 24 h; share of cells brighter than vehicle mean+2SD. 200,000 tested, 0.83% active. % tubulin-high responders, % at 10 µM. AID 2205;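 active = plate Z-score above 3 for both tubulin-high and condensed-nucleus cell shares, with cell loss under 80%, at 10 µM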;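 note: anti alpha tubulin signal scored within the nucleus-defined area of each cell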
Ba/F3 V617F tox – lowers viability of Ba/F3 cells expressing EpoR and JAK2V617F; ATP luminescence; inhibition, % at 5.6 µM; 220,000 tested, 1.1% active;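 active = inhibition above the campaign mean plus 3 SD over all tested compounds, cut at about 24% in these data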;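 note: cytokine-independent growth of Ba/F3 cells driven by EpoR plus mutant JAK2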
APP 5UTR inh – APP translation inhibition. SH-SY5Y APP 5'UTR-luciferase reporter, luminescence. 190,000 tested, 0.82% active. inhibition, % at 2 µM. AID 1285;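 active = inhibition above a set limit, derived from the sample mean plus 3 SD, cut at about 45% in these data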
BaF3 parental – parental Ba/F3 viability inhibition as JAK2V617F counter-screen; CellTiter-Glo ATP luminescence; inhibition, % at 5.6 µM; 220,000 tested, 1.1% active;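 active = inhibition above a per-campaign cutoff, the mean inhibition of all tested compounds plus 3 SD, cut at about 27% in these data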
Each line names hits and unclear results; the compound was inactive in the other large screens.

CCOc1ccc(-n2c(O)c(N=Nc3ccc([N+](=O)[O-])cc3)c(=O)[nH]c2=O)cc1	none
Clc1ccc(-c2nc3ccc(Cl)cn3c2CN2CCOCC2)cc1	Lmaj promast 53
Cc1ccc(-c2nc3ccccc3c(=O)n2-c2ccccn2)cc1	none
CC(=O)c1cccc(OCC(O)CN2CC=C(c3ccccc3)CC2)c1 (stereo not given)	Lmaj promast 94
COc1cc2c(cc1OC)C(C(=O)N(C)C1CCCCC1)C1CCCCN1C2=O (stereo not given)	Lmaj promast 59 (no result: bCat nuc transl)
Cc1nn(Cc2ccccc2)c(C)c1C(=O)OCC(=O)Nc1ccccc1SCC#N	none
COc1cc(CN2CCN(c3cc(C)ccc3C)CC2)ccc1O	Ba/F3 V617F tox 35, BaF3 parental 50 (no result: bCat nuc transl)
COc1ccccc1CN1CCCC(C(=O)c2ccccc2SC)C1 (stereo not given)	Lmaj promast 68
COc1ccc(CNC(C)Cc2cccs2)cc1 (stereo not given)	Lmaj promast 77
Cc1ncc(CN2CCCC(C(=O)c3sccc3C)C2)s1 (stereo not given)	Lmaj promast 52
O=C1NC(=O)N(Cc2ccco2)C(=O)/C1=C/C=C/c1ccco1	none (no result: Lmaj promast, MT stabilizer, APP 5UTR inh)
O=P(c1ccccc1)(c1ccccc1)N1CCCCC1	none
CC(C)CN(CC(C)C)c1ccc(C=C2C(=O)NC(=S)NC2=O)cc1[N+](=O)[O-]	Lmaj promast 81
C=C1[C@@H](C)[C@H]2[C@H](Cc3ccccc3)NC(=O)[C@]23OC(=O)/C=C/[C@H](O)CCC[C@@H](C)C/C=C/[C@H]3[C@@H]1O	Ba/F3 V617F tox 44, APP 5UTR inh 54, BaF3 parental 48 (no result: Lmaj promast, MT stabilizer)
C=CCN1C(=O)/C(=C\c2ccc(N3CCOCC3)o2)C(=O)NC1=S	none
Cc1ccsc1C(=O)C1CCCN(Cc2cnn(C)c2)C1 (stereo not given)	none
Clc1ccc(OCC#CCN2CCCCCC2)cc1	Lmaj promast 85
COc1ccc(C(=O)C2CCCN(Cc3cccc(C)n3)C2)c(OC)c1 (stereo not given)	none (no result: Lmaj promast, MT stabilizer, APP 5UTR inh)
OC(c1ccccc1)(c1ccccc1)C1CCCN1 (stereo not given)	none
COc1ccc(N/N=C/c2c(O)n(-c3cccc(C)c3)c(=O)[nH]c2=O)cc1	Lmaj promast 94
CC(=O)N(C1=NCCCS1)c1ccccc1Cl	Lmaj promast 69
c1ccc2c(NC3=NCCS3)cccc2c1	none
CN1CCN(c2ccc(S(=O)(=O)C(F)(F)F)cc2[N+](=O)[O-])CC1	Lmaj promast 51
c1ccc2c(c1)Sc1ccccc1N2CC1CN2CCC1CC2 (stereo not given)	none (no result: Lmaj promast, MT stabilizer, APP 5UTR inh)
Cc1ccc(N2C(=O)NC(=O)/C(=C\C=C\c3ccco3)C2=O)cc1C	Lmaj promast 100, APP 5UTR inh 47
CN1CCC(N(C)c2ncnc3ccc(Br)cc23)CC1	Lmaj promast 52
Cc1ccc(Cl)cc1N1CCN(CCN)CC1	Lmaj promast 100
COc1ccc(O)c(CN2CCCC(C(=O)c3ccccc3SC)C2)c1 (stereo not given)	none
CCOC(=O)c1ccc2c(c1)n(Cc1ccccc1)c(C)[n+]2CC	BaF3 parental 27
O=C1NC(=S)N(C2CC2)C(=O)/C1=C/c1ccc2c(c1)CCN2CCCCl	Lmaj promast 74
CCCCN1CCC(O)(c2ccccc2)C(C(=O)c2ccccc2)C1 (stereo not given)	Lmaj promast 97
Cc1cccc(NC(=O)CSc2nnc([C@@H](N)Cc3c[nH]c4ccccc34)o2)c1C	none (no result: bCat nuc transl)
CC1Oc2cc3c(-c4c(O)cc(O)c5c(O)c6c(cc45)OC(C)C(C)C6=O)c(O)cc(O)c3c(O)c2C(=O)C1C (stereo not given)	Ba/F3 V617F tox 96, BaF3 parental 35 (no result: Lmaj promast, MT stabilizer, APP 5UTR inh)
COc1cc(NC(=O)CN2C3CCC2CC(O)(c2cccnc2)C3)cc(OC)c1 (stereo not given)	Lmaj promast 93
Clc1cccc(CN2CCCCC2c2cccnc2)c1 (stereo not given)	Lmaj promast 90
Cc1ccc(C(=O)N[C@@H](C)CN2C3=NC[C@@H](Cc4ccccc4)N3C[C@H]2Cc2ccc(O)cc2)cc1Br	Lmaj promast 52
Cc1ccc(CN2C(=O)CN=C(c3ccccc3)c3ccccc32)cc1	Lmaj promast 57 (no result: bCat nuc transl)
CCCC/C(=N\O)c1c[nH]c2ccccc12	none
CN(C(=O)Oc1ccc(C(=O)c2ccc(Cl)cc2)cc1)c1ccccc1	Lmaj promast 56
CN1CCN(c2ccc(S(C)(=O)=O)cc2[N+](=O)[O-])CC1	Lmaj promast 54
CC(C)N1CCN(Cc2cccc3c2OCO3)CC1CCO (stereo not given)	none
CCCCN1C(=O)NC(=O)C2(Cc3c(nc4ccccn4c3=O)N3CCc4ccccc4C32)C1=O (stereo not given)	Lmaj promast 89
O=P(O)(O)Cc1c(Cl)cccc1Cl	none
FC(F)(F)c1cccc(N2CCNCC2)c1	none (no result: Lmaj promast, MT stabilizer, APP 5UTR inh)
O=[N+]([O-])c1cc(F)c(N2CCCC2)cc1N1CCNCC1	none
Cc1ccccc1-n1c(-c2ccco2)nc2ccccc2c1=O	none
CN1CCN(c2cc(N3CCCCCC3)c(F)cc2[N+](=O)[O-])CC1	Lmaj promast 99 (no result: bCat nuc transl)
O=[N+]([O-])c1ccc(N2CCCC2)c(F)c1Br	none
CC(C)c1cccc(C(C)C)c1OCCn1ccnc1	Lmaj promast 94
COc1ccc(-n2c(O)c(C(C)=NCc3ccc4c(c3)OCO4)c(=O)[nH]c2=O)cc1	none (no result: Lmaj promast, MT stabilizer, APP 5UTR inh)
Cc1cc(Br)c(NC(=O)CN2CC=C(c3ccccc3)CC2)c(Br)c1	none
O=c1c2cc(Cl)cc(Cl)c2nc(CN2CCOCC2)n1-c1ccccc1F	none
O=C(c1ccco1)c1cn(Cc2ccc(Cl)cc2)c2ccccc12	Lmaj promast 80, MT stabilizer 5.6 (no result: bCat nuc transl)
CCN(CC)c1ccc(CN2CC=C(c3ccc(F)cc3)CC2)cc1	Lmaj promast 96
CN1CCN(c2ccc([N+](=O)[O-])c3no[n+]([O-])c23)CC1	Ba/F3 V617F tox 99, BaF3 parental 107 (no result: Lmaj promast, MT stabilizer, APP 5UTR inh)
Cc1oc(-c2ccccc2)nc1CN1C(=O)CN=C(c2ccccc2)c2ccccc21	none
Cc1cccc(NP(C)(=O)c2nc3c(s2)CCCC3)c1 (stereo not given)	none
CCn1cc(CN2CCCC(C(=O)c3sccc3C)C2)cn1 (stereo not given)	Lmaj promast 54
CCOC(=O)c1ccc(NC(=O)c2c(O)[nH]c(=O)[nH]c2=O)cc1	none
Cc1ccc(CNCCc2ccccc2F)cc1	none
CN(C)/C=C/C(=O)C(Cl)(Cl)Cl	none
CCC(=NCCO)c1c(O)n(-c2ccc(Cl)cc2)c(=O)[nH]c1=O	none
Cc1ccc(-c2nc(N(C)C3CCN(C)CC3)c3ccccc3n2)cc1	Lmaj promast 99 (no result: bCat nuc transl)
CN(C(=O)Oc1cccc2cccnc12)c1ccccc1	none
